The source made the active and inactive calls. No cut-off for these calls is given here.
Key:
IB3-1 [1] = test: Inhibition of NFkappa B in human IB3-1 cells assessed as inhibition of TNF-alpha-induced IL8 protein release at 10 uM after 24 hrs relative to control; type: cell-based
Procedure, shortened: (§1)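 IB3-1 CF cells in LHC-8 with 5% FBS treated 24 h with compound plus TNF-α (80 ng/ml). IL-8 released into the culture supernatant measured by singleplex bead immunoassay (Bio-Plex): sample incubated with anti-IL-8 beads, then detection antibody, then streptavidin-phycoerythrin, read against cytokine standards as pg/ml; n = 3.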

IB3-1 [2] = test: Inhibition of NFkappa B in human IB3-1 cells assessed as inhibition of TNF-alpha-induced IL8 protein release at 50 uM after 24 hrs relative to control; type: cell-based; procedure, shortened: as §1
IB3-1 [3] = test: Inhibition of NFkappa B in human IB3-1 cells assessed as inhibition of TNF-alpha-induced IL8 mRNA accumulation at 50 uM after 24 hrs by RT-PCR analysis relative to control; type: cell-based
Procedure, shortened: (§2)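 IB3-1 CF bronchial cells (ΔF508/W1282X, adeno12/SV40-immortalized) grown in LHC-8 with 5% FBS, without gentamycin, at 37 °C. Exposed to compound and TNF-α (80 ng/ml) for 24 h. Total RNA extracted with TRIzol, oligo(dT)-primed AMV reverse transcription, then 40-cycle real-time PCR with IL-8 primers. IL-8 mRNA expressed relative to uninduced IB3-1 cells; n = 3.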

IB3-1 [4] = test: Inhibition of NFkappa B in human IB3-1 cells assessed as inhibition of TNF-alpha-induced IL8 mRNA accumulation at 10 uM after 24 hrs by RT-PCR analysis relative to control; type: cell-based; procedure, shortened: as §2
IB3-1 [5] = test: Inhibition of NFkappa B in human IB3-1 cells assessed as inhibition of TNF-alpha-induced IL8 mRNA accumulation at 30 uM after 24 hrs by RT-PCR analysis relative to control; type: cell-based; procedure, shortened: as §2
[6] = Inhibition of reconstituted NF-KB p50-p65 heterodimer/DNA interaction after 20 mins by EMSA
Procedure, shortened: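 p50 (10 ng) plus p65 (10 ng) human NF-κB proteins preincubated 20 min at room temperature with varying compound concentrations in buffer TF, 5% glycerol, 1 mM DTT. 0.25 ng 32P-labeled NF-κB site oligo then added for a further 20 min. Bound and free probe separated on 6% native polyacrylamide gel (0.25× TBE, 200 V); autoradiography.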

IB3-1 [7] = test: Inhibition of NFkappa B in human IB3-1 cells assessed as inhibition of TNF-alpha-induced IL8 protein release at 30 uM after 24 hrs relative to control; type: cell-based; procedure, shortened: as §1
[8] = Inhibition of NF-KB p50 subunit/DNA interaction after 20 mins by EMSA
Procedure, shortened: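 Human NF-κB p50 protein (10 ng) preincubated 20 min at room temperature with varying compound concentrations in buffer TF plus 5% glycerol, 1 mM DTT. Then 0.25 ng 32P-labeled double-stranded NF-κB consensus oligo (5'-CGC TGG GGA CTT TCC ACG G-3') added for 20 min more. Complexes resolved on 6% polyacrylamide gel in 0.25× TBE at 200 V; autoradiography.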

inhibition [6]	inhibition [8]	SMILES	inhibition (IB3-1 [1])	inhibition (IB3-1 [2])	inhibition (IB3-1 [3])	inhibition (IB3-1 [4])	inhibition (IB3-1 [5])	inhibition (IB3-1 [7])
Active	–	Cc1c(CC(=O)NC(Cc2ccccc2)C(=O)O)c(=O)oc2c(C)c3occ(C(C)(C)C)c3cc12 (racemic)	inactive	Active	Active	inactive	Active	Active
Active	Active	Cc1c(CC(=O)N[C@@H](Cc2ccccc2)C(=O)O)c(=O)oc2cc3occ(C(C)(C)C)c3cc12	–	–	–	–	–	–
Active	Active	Cc1c(CC(=O)NC(Cc2ccccc2)C(=O)O)c(=O)oc2cc3occ(C(C)(C)C)c3cc12 (racemic)	–	–	–	–	–	–
